Experimental data collected from several papers.
Each line is one published result; the experiments were not run side by side.
Target: Serine/threonine-protein kinase haspin (HASPIN, Homo sapiens, UniProt Q8TF76)
Sequence (Q8TF76 1-798, as in one of the studies): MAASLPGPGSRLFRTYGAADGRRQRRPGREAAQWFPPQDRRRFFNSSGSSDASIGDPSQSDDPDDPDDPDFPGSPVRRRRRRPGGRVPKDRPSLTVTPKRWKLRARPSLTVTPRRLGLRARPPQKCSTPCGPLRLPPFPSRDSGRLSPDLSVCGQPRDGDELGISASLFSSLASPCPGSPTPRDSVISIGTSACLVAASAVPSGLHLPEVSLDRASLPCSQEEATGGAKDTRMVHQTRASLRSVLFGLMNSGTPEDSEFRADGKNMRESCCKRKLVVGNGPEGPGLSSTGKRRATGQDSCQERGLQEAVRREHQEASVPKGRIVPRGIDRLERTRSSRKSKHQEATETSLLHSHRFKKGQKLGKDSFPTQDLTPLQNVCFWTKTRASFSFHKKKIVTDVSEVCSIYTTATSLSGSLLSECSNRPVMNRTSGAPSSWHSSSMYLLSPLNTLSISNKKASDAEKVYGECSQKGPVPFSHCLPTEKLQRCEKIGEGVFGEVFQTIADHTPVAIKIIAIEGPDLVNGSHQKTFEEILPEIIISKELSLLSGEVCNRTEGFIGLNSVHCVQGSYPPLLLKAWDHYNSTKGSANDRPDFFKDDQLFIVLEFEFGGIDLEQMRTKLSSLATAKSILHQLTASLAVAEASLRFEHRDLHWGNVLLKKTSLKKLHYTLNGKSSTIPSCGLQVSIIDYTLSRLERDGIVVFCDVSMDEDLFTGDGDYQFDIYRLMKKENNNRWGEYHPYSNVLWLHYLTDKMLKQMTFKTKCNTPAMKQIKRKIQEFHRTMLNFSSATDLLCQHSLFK

The inhibition of `Cn1cc(-c2cccc(N3CCc4c(sc5c4CC(C)(C)C5)C3=O)c2CO)cc(Nc2ccncn2)c1=O` is reported as -1% (enzyme activity; inhibitor; 1 µM).
`CC(C)(C)c1cc(C=C(C#N)C#N)cc(Br)c1O` gave a remaining activity of 67.2% (enzyme activity; inhibitor; 0.5 µM).
The inhibition of `C#Cc1n[nH]c2c(-c3cn(C(C)c4ccccn4)c(=O)[nH]c3=O)cc(F)cc12` (stereo not shown) is reported as 18.9% (enzyme activity; inhibitor; 1 µM).
For `N#CC1(c2ccccn2)CCN(Cc2cc(C(=O)O)c(=O)n3ccccc23)CC1`, the remaining binding was 100% (cell-free assay; competition with immobilised ligand; 1 µM).
`Nc1ncc(-c2nc(N3CCOCC3)nc(N3CCOCC3)n2)c(C(F)F)n1` gave a remaining binding of 71% (binding; competition with immobilised ligand; 10 µM).
With `Cn1cc(-c2cc(F)cc(N3CCn4c(cc5c4CCCC5)C3=O)c2CO)cc(Nc2ccc(N3CCN(C4COC4)CC3)cn2)c1=O` the inhibition was 8% (enzyme activity; inhibitor; 0.1 µM).
With `C#Cc1n[nH]c2c(-c3cn([C@@H](C)c4ccccc4)c(=O)[nH]c3=O)cc(F)cc12` the inhibition was -5.9% (enzyme activity; inhibitor; 0.1 µM).
`O=c1[nH]c2ccccc2n1C1CCN(Cc2ccc(-c3[nH]c4cc5ncnc5cc4nc3-c3ccccc3)cc2)CC1` has a remaining signal of 106% (cell-free assay; 0.5 µM).
`Cn1cncc1[C@](O)(COc1ccc(C#N)cc1-c1ccc(OC(F)(F)F)cc1)c1ccc(C#N)cc1` gave a remaining binding of 100% (cell-free assay; competition with immobilised ligand; 1 µM).
For `COc1ncccc1-c1cnn2ccc(N3CCN(C(=O)OC(C)C)CC3)nc12`, the remaining binding was 80% (binding; competition with immobilised ligand; 1 µM).
